We go through 12 compounds from ChEMBL document CHEMBL1123290, “Synthesis, antimalarial activity, and quantitative structure-activity relationships of tebuquine and a series of related 5-[(7-chloro-4-quinolinyl)amino]-3-[(alkylamino)methyl] [1,1'-biphenyl]-2-ols and N omega-oxides” (1986).

Holding throughout (assay type): functional
Assay [1] relates to Plasmodium berghei. Nature of the assay: Change in mean survival time for control (average 6.2 days) versus treated mice (Mus musculus) 72 hrs after 5 mg/kg subcutaneous dose.
Assay [2] deals with Plasmodium berghei. Nature of the assay: Change in mean survival time for control (average of 6.2 days) versus treated mice (Mus musculus) 72 hrs after 80 mg/kg subcutaneous dose.
The test system of assay [3] is Plasmodium berghei. Nature of the assay: Change in mean survival time for control (average 6.2 days) versus treated mice (Mus musculus) 72 hrs after 160 mg/kg subcutaneous dose.
Assay [4] concerns Plasmodium berghei. As to the kind of experiment: Antimalarial activity as 60-day survivors in Plasmodium berghei infected mice (Mus musculus) after single 160mg/kg subcutaneous dose 72 hr post infection. In a few lines: (§1)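 Mice were infected with a normal drug-sensitive Plasmodium berghei strain. At 72 h postinfection each received one subcutaneous dose of compound dissolved or suspended in peanut oil, in five-mouse groups per dose. The read-out was the number of mice alive at 60 days postinfection, which were scored as cured.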

Assay [5] relates to Plasmodium berghei. As to the kind of experiment: Antimalarial activity as 60-day survivors in infected mice (Mus musculus) after single 320mg/kg subcutaneous dose 72 hr post infection. In a few lines: as §1
The test system of assay [6] is Mus musculus. As to the kind of experiment: Antimalarial activity, administered as a single subcutaneous dose of 80 mg/kg, 72 hrs post infection measured as number of mice (Mus musculus) surviving at 60 days post infection. In a few lines:
as §1

The subject of assay [7] is Mus musculus. Nature of the assay: Antimalarial activity, administered as a single subcutaneous dose of 640 mg/kg, 72 hrs post infection measured as number of mice (Mus musculus) surviving at 60 days post infection. In a few lines: as §1
In assay [8] the test system is Plasmodium berghei. Nature of the assay: (§2) Change in mean survival time for control (average 6.2 days) versus treated mice (Mus musculus) 72 hrs after […] subcutaneous dose.
Assay [9] has as its system Plasmodium berghei. As to the kind of experiment: Change in mean survival time for control (average 6.2 days) versus treated mice (Mus musculus) 72 hrs after 320 mg/kg subcutaneous dose.
In assay [10] the test system is Plasmodium berghei. As to the kind of experiment: Change in mean survival time for control (average 6.2 days) versus treated mice (Mus musculus) 72 hrs after 10 mg/kg subcutaneous dose.
For assay [11], the system named is Plasmodium berghei. Nature of the assay: Change in mean survival time for control (average 6.2 days) versus treated mice (Mus musculus) 72 hrs after 20 mg/kg subcutaneous dose.
The test system of assay [12] is Plasmodium berghei. Nature of the assay: Change in mean survival time for control (average 6.2 days) versus treated mice (Mus musculus) 72 hrs after […] subcutaneous dose.
For assay [13], the system named is Plasmodium berghei. As to the kind of experiment: Difference in mean survival time in mice (Mus musculus) (control = 6.2 days) after single 40mg/kg subcutaneous dose 72hr post infection.
Assay [14] deals with Mus musculus. Nature of the assay: Antimalarial activity, administered as a single subcutaneous dose of 40 mg/kg, 72 hrs post infection measured as number of mice (Mus musculus) surviving at 60 days post infection. In a few lines:
as §1

The test system of assay [15] is Plasmodium berghei. As to the kind of experiment: Change in mean survival time for control (average 6.2 days) versus treated mice (Mus musculus) 72 hrs after 640 mg/kg subcutaneous dose.
Assay [16] has as its system Plasmodium berghei. The description is as §2. The source holds these as a separate data set.
For assay [17], the system named is Plasmodium berghei. As to the kind of experiment: Change in mean survival time for control (average 6.2 days) versus treated mice (Mus musculus) after 160 mg/kg subcutaneous dose.
Assay [18] relates to Plasmodium berghei. As to the kind of experiment: Change in mean survival time for control (average 6.2 days) versus treated mice (Mus musculus) after 40 mg/kg subcutaneous dose.
Assay [19] deals with Plasmodium berghei. As to the kind of experiment: Antimalarial activity in primary screen.
In assay [20] the test system is Plasmodium berghei. Nature of the assay: Change in mean survival time for control (average 6.2 days) versus treated mice (Mus musculus) after 320 mg/kg subcutaneous dose.
Assay [21] has as its system Plasmodium berghei. As to the kind of experiment: Change in mean survival time in control (average 6.2 days) versus treated mice (Mus musculus) after 80 mg/kg subcutaneous dose.
The subject of assay [22] is Plasmodium berghei. As to the kind of experiment: Change in mean survival time for control (average 6.2 days) versus treated mice (Mus musculus) after 20 mg/kg subcutaneous dose.
For assay [23], the system named is Plasmodium berghei. As to the kind of experiment: Antimalarial activity as 60-day survivors in infected mice (Mus musculus) after single 20 mg/kg subcutaneous dose 72hr post infection. In a few lines:
as §1

Turning to `CCCN(CCC)Cc1cc(Nc2ccnc3cc(Cl)ccc23)cc(-c2ccc(Cl)cc2)c1O`, the “Delta MST” value in assay [1] amounted to 3.8 days; in assay [2] it was 27.6 days; in assay [3], 26.6 days; in assay [8] it was 0.4 days; in assay [9] it was 29.6 days; in assay [10], 6.8 days. The “Delta MST” value in [11] worked out at 11.2 days; in assay [12], 0.8 days; in assay [13], 24.4 days; in assay [15], 18.1 days. For the same compound, the “No. of mice cured” value in assay [4] worked out at 2; in assay [5], 4; in [6], 3; in assay [7], 3; in [14], 1.
In the case of `CCN(CC)Cc1cc(Nc2cc[n+]([O-])c3cc(Cl)ccc23)cc(-c2cc(OC)ccc2OC)c1O`, the “Delta MST” value in assay [16] was 27.1 days; in assay [17] it was 6 days; in assay [18], 2.6 days; in [20] it was 7.8 days; in assay [21], 2 days; in assay [22] it was 0.6 days. The “No. of mice cured” value in [7] is recorded as 1. The compound also had an ED30 in [19] of 2450 mg/kg.
In the case of `CCN(CC)Cc1cc(Nc2ccnc3cc(Cl)ccc23)cc(-c2ccncc2)c1O`, the “Delta MST” value in assay [1] was 1.9 days; in [2] it was 11.5 days; in [3], 21.7 days; in assay [8], -0.1 days; in [9], 21.2 days; in [10] it was 2.1 days. The “Delta MST” value was determined as 5.5 days in [11], 0.5 days in assay [12], 9.3 days in assay [13] and 25 days in assay [15]. Further, the “No. of mice cured” value came out at 1 in [4], 1 in [5], 1 in [6] and 2 in [7]. For the same compound, the ED30 in [19] was 89 mg/kg.
As to `CCN(CC)Cc1cc(Nc2ccnc3cc(Cl)ccc23)cc(-c2ccccc2C(F)(F)F)c1O`, the “Delta MST” value in assay [1] was 1.1 days; in [2] it was 25.5 days; in assay [8], 0.3 days; in assay [9], 30.7 days; in [10] it was 3.1 days; in [11] it was 12.5 days. Also, the results for the “Delta MST” value in assay [12], in [13] and in [15] were -0.3 days, 18.5 days and 20.7 days, respectively. For the same compound, the “No. of mice cured” value is 5 in assay [4]; 4 in assay [5]; 1 in assay [6]; 4 in assay [7]; 1 in assay [14]. The compound also had an ED30 in assay [19] of 34.7 mg/kg.
As for `CCN(CC)Cc1cc(Nc2ccnc3cc(Cl)ccc23)cc(-c2ccccc2Cl)c1O`, the “Delta MST” value in assay [1] was determined as 4.7 days; in assay [3] it was 41.9 days; in assay [8], 0.7 days; in assay [9] it was 41.9 days; in assay [10] it was 14.7 days; in assay [11], 17.2 days. Besides, the “Delta MST” value in assay [12] worked out at 0.3 days. In addition, the “No. of mice cured” value in [4] was determined as 4; in assay [5], 4; in assay [6], 5; in assay [7], 5; in assay [23], 2; in [14], 5. This compound also came in with an ED30 in assay [19] of 15.3 mg/kg.
`CCN(CC)Cc1cc(Nc2ccnc3cc(Cl)ccc23)cc(-c2cccc3ccccc23)c1O`: the “Delta MST” value in [1] was -0.3 days; in assay [2], 5.8 days; in assay [3], 6.6 days; in [8], 0.1 days; in assay [9], 11.2 days; in [10] it was 0.7 days. For the same compound, the “Delta MST” value in assay [11] was 0.3 days; in [12] it was -0.1 days; in assay [13], 2.3 days; in assay [15], 8.1 days. In addition, the entries for the “No. of mice cured” value in [5] and in [7] were 1 and 2, respectively. Further, the ED30 in [19] was determined as 4200 mg/kg.
With `CCN(CC)Cc1cc(Nc2cc[n+]([O-])c3cc(Cl)ccc23)cc(-c2ccc(OC)c(OC)c2)c1O`, the “Delta MST” value turned out to be 11.1 days in [16]; 11.4 in assay [17]; 5.4 days in [18]; 12.4 days in assay [20]; 5 days in [21]; 2.4 days in assay [22]. The “No. of mice cured” value worked out at 3 in assay [5] and 2 in [7]. The compound also gave an ED30 in assay [19] of 204 mg/kg.
Consider `CC(C)(C)NCc1cc(Nc2ccnc3cc(Cl)ccc23)cc(-c2ccc(Cl)c(Cl)c2)c1O`, for which the “Delta MST” value is 6.1 days in [1]; 30.4 days in [2]; 13.4 days in [3]; 0.7 days in assay [8]; 14.4 days in assay [9]; 9.7 days in [10]. For the same compound, the “Delta MST” value in assay [11] was 10.5 days; in assay [12], 0.1 days; in assay [13] it was 27.4 days; in assay [15] it was 16.4 days. Besides, the “No. of mice cured” value was 4 in assay [4]; 3 in assay [5]; 4 in assay [6]; 4 in assay [7]; 1 in assay [23]; 2 in assay [14].
As for `CCN(CC)Cc1cc(Nc2ccnc3cc(Cl)ccc23)cc(-c2c(F)cccc2F)c1O`, the “Delta MST” value in [1] was 7.9 days; in [2], 24.1 days; in assay [8], 0.1 days; in [10], 8.3 days; in [11], 12.2 days; in [12], 2.7 days. The “Delta MST” value in [13] was found to be 16.9 days; in assay [15], 36.8 days. Moreover, the “No. of mice cured” value in [4] is given as 5; in assay [5], 5; in [6], 2; in assay [7], 4; in assay [23] it was 1; in assay [14], 1. Moreover, in assay [19], the ED30 was determined as 23.7 mg/kg.
For `CCN(CC)Cc1cc(Nc2ccnc3cc(Cl)ccc23)cc(-c2ccc(SC)cc2)c1O`, the “Delta MST” value in assay [1] was 0.5 days; in assay [2] it was 10 days; in assay [3] it was 19.2 days; in [8], 0.5 days; in [9], 25.3 days; in assay [10] it was 1.3 days. In addition, the “Delta MST” value in assay [11] stood at 6.7 days; in assay [12] it was 0.1 days; in [13] it was 9.1 days; in assay [15] it was 13.6 days. The “No. of mice cured” value amounted to 2 in assay [5] and 4 in [7]. The ED30 in assay [19] came to 151 mg/kg.
For `CCN(CC)Cc1cc(Nc2cc[n+]([O-])c3cc(Cl)ccc23)cc(-c2cccc3ccccc23)c1O`, the “Delta MST” value was found to be 12.9 days in assay [16]; 6.4 days in assay [17]; 0.4 days in assay [18]; 1.6 days in assay [20]; 3 days in assay [21]; 0 days in assay [22]. For the same compound, the “No. of mice cured” value in assay [7] turned out to be 1. Besides, the ED30 in assay [19] was determined as 14400 mg/kg.
Take `CN(C)Cc1cc(Nc2ccnc3cc(Cl)ccc23)cc(-c2ccc(Cl)cc2)c1O`: the “Delta MST” value turned out to be 14.2 days in assay [1]; 45.4 days in assay [2]; 1.2 days in assay [8]; 14.4 days in assay [9]; 20.4 days in assay [10]; 36.8 days in [11]. The “Delta MST” value in [12] worked out at 6 days; in assay [13], 18.8 days; in assay [15], 18.7 days. Moreover, the “No. of mice cured” value amounted to 5 in [4]; 1 in assay [5]; 4 in assay [6]; 1 in assay [7]; 3 in [23]; 4 in [14]. Moreover, in assay [19], the ED30 turned out to be 6.2 mg/kg.
